Active and inactive are the calls of the source. The calls are words filed in the database; no cut-off is given here.
System: not listed separately
Assay: Cytotoxicity against mouse RAW264.7 cells
Format: cell-based
Settings: read-out: LD50 (the source's name)

| SMILES | CC50 [µM] |
| --- | --- |
| CCC(=O)Oc1cccc2c1C(=O)C=CC2=O | > 10 |
| CCCCC/C=C\C/C=C\CCCCCCCC(=O)Oc1cccc2c1C(=O)C=CC2=O | > 10 |
| CC/C=C\C/C=C\C/C=C\C/C=C\C/C=C\C/C=C\CCC(=O)Oc1cccc2c1C(=O)C=CC2=O | > 10 |

Species: Bos taurus
Assay: Inhibition of calf DNA polymerase alpha using bovine deoxyribonuclease 1-treated DNA and dNTP as the DNA template-primer and nucleotide substrate at 10 uM after 60 mins
Settings: not given

| SMILES | inhibition |
| --- | --- |
| O=C1C=CC(=O)c2c(O)cccc21 [JUGLONE] | Active |
| CCC(=O)Oc1cccc2c1C(=O)C=CC2=O | Active |
| CCCCC/C=C\C/C=C\CCCCCCCC(=O)Oc1cccc2c1C(=O)C=CC2=O | Active |
| CC/C=C\C/C=C\C/C=C\C/C=C\C/C=C\C/C=C\CCC(=O)Oc1cccc2c1C(=O)C=CC2=O | Active |

System: Mus musculus
Assay: Antiinflammatory activity in mouse assessed as inhibition of TPA-induced mouse ear edema at 500 ug/ear administered 30 mins before TPA challenge measured after 7 hrs relative to untreated control
Format: functional, organism-based
Settings: not given
Procedure, shortened: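 Compound (500 µg) applied to one mouse ear; 30 min later TPA (0.5 µg) applied to both ears. Edema scored after 7 h and expressed as percentage of edema. Mean ± SE, n = 6.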

| SMILES | Activity |
| --- | --- |
| O=C1C=CC(=O)c2c(O)cccc21 [JUGLONE] | Active |
| CCC(=O)Oc1cccc2c1C(=O)C=CC2=O | Active |
| CCCCC/C=C\C/C=C\CCCCCCCC(=O)Oc1cccc2c1C(=O)C=CC2=O | Active |
| CC/C=C\C/C=C\C/C=C\C/C=C\C/C=C\C/C=C\CCC(=O)Oc1cccc2c1C(=O)C=CC2=O | Active |

Biological target: T1, DNA polymerase kappa (Homo sapiens) (UniProt Q9UBT6)
T1 sequence (whole entry): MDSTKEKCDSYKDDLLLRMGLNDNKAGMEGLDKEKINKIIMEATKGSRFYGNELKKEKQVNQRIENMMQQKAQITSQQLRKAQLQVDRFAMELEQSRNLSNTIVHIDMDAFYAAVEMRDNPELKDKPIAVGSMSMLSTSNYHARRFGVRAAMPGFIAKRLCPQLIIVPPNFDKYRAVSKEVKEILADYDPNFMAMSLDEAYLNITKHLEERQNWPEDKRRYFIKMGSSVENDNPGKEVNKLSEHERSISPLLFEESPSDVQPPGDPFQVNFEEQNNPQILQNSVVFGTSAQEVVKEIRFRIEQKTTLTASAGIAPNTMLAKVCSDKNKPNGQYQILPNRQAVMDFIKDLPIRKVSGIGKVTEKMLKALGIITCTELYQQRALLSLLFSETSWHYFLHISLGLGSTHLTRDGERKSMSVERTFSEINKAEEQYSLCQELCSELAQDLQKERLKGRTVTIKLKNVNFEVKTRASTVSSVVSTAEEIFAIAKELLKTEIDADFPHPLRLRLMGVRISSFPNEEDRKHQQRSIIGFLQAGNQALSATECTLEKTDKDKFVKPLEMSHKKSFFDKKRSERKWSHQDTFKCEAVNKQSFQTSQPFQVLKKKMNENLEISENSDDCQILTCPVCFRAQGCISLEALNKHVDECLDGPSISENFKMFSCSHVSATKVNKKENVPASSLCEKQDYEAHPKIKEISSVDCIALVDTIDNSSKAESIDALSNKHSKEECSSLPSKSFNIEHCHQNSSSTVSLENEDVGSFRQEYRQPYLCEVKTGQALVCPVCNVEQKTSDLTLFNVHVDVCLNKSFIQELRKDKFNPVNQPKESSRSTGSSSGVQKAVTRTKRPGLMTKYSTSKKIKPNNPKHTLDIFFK
Assay: Inhibition of C-terminal His6-tagged human DNA polymerase kappa (amino acids 1 to 560) using bovine deoxyribonuclease 1-treated DNA and dNTP as the DNA template-primer and nucleotide substrate at 10 uM after 60 mins
Settings: not given

| SMILES | inhibition |
| --- | --- |
| O=C1C=CC(=O)c2c(O)cccc21 [JUGLONE] | Active |
| CCC(=O)Oc1cccc2c1C(=O)C=CC2=O | Active |
| CCCCC/C=C\C/C=C\CCCCCCCC(=O)Oc1cccc2c1C(=O)C=CC2=O | Active |
| CC/C=C\C/C=C\C/C=C\C/C=C\C/C=C\C/C=C\CCC(=O)Oc1cccc2c1C(=O)C=CC2=O | Active |

Biological target: T1, DNA polymerase kappa (Homo sapiens)
Assay: Inhibition of C-terminal His6-tagged human DNA polymerase kappa (amino acids 1 to 560) using poly(dA)/oligo(dT)18 (A/T = 2/1) and dTTP as the DNA template-primer and nucleotide substrate at 10 uM after 60 mins
Settings: not given

| SMILES | inhibition |
| --- | --- |
| O=C1C=CC(=O)c2c(O)cccc21 [JUGLONE] | Active |
| CCC(=O)Oc1cccc2c1C(=O)C=CC2=O | Active |
| CCCCC/C=C\C/C=C\CCCCCCCC(=O)Oc1cccc2c1C(=O)C=CC2=O | Active |
| CC/C=C\C/C=C\C/C=C\C/C=C\C/C=C\C/C=C\CCC(=O)Oc1cccc2c1C(=O)C=CC2=O | Active |

Species: Bos taurus
Assay: Inhibition of calf DNA polymerase alpha using poly(dA)/oligo(dT)18 (A/T = 2/1) and dTTP as the DNA template-primer and nucleotide substrate at 10 uM after 60 mins
Settings: not given
Procedure, shortened: (§1)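 Compound in DMSO, sonicated 30 s. Premixed 0 °C, 10 min with enzyme (0.05 units) in 50 mM Tris-HCl pH 7.5, 1 mM DTT, 50% glycerol, 0.1 mM EDTA, then added to standard reaction mixture. Template-primers: poly(dA)/oligo(dT)18 (2/1) for pols, oligo(dT)18 for TdT, poly(rA)/oligo(dT)18 for HIV-1 RT, with [3H]dTTP. 60 min at 37 °C (Taq 74 °C). Activity relative to no-inhibitor control; mean ± SE of three experiments.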

| SMILES | inhibition |
| --- | --- |
| O=C1C=CC(=O)c2c(O)cccc21 [JUGLONE] | Active |
| CCC(=O)Oc1cccc2c1C(=O)C=CC2=O | Active |
| CCCCC/C=C\C/C=C\CCCCCCCC(=O)Oc1cccc2c1C(=O)C=CC2=O | Active |
| CC/C=C\C/C=C\C/C=C\C/C=C\C/C=C\C/C=C\CCC(=O)Oc1cccc2c1C(=O)C=CC2=O | Active |

System: RAW264.7
Assay: Cytotoxicity against mouse RAW264.7 cells at 5 uM
Format: cell-based
Settings: raw264.7, 5 µM

| SMILES | Activity |
| --- | --- |
| O=C1C=CC(=O)c2c(O)cccc21 [JUGLONE] | Non-toxic |
| CCC(=O)Oc1cccc2c1C(=O)C=CC2=O | Non-toxic |
| CCCCC/C=C\C/C=C\CCCCCCCC(=O)Oc1cccc2c1C(=O)C=CC2=O | Non-toxic |
| CC/C=C\C/C=C\C/C=C\C/C=C\C/C=C\C/C=C\CCC(=O)Oc1cccc2c1C(=O)C=CC2=O | Non-toxic |

Biological target: T2, DNA polymerase lambda (Homo sapiens) (UniProt Q9UGP5)
T2 sequence (whole entry): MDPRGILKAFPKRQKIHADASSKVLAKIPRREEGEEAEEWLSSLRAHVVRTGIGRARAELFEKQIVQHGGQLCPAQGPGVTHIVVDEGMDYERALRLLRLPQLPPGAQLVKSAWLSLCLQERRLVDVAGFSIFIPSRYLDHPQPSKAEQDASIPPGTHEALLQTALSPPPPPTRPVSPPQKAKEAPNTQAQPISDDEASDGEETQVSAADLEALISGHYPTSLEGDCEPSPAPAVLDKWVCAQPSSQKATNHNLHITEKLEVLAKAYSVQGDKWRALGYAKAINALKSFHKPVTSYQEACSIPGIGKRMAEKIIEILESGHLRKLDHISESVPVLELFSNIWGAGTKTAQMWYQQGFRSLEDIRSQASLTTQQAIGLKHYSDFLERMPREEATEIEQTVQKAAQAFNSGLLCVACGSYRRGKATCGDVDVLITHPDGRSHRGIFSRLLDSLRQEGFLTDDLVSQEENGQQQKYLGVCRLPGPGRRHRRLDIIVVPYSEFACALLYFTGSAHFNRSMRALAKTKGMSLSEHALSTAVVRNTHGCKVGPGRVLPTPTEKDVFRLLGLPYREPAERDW
Assay: Inhibition of recombinant His-tagged human DNA polymerase lambda using bovine deoxyribonuclease 1-treated DNA and dNTP as the DNA template-primer and nucleotide substrate at 10 uM after 60 mins
Settings: not given

| SMILES | inhibition |
| --- | --- |
| O=C1C=CC(=O)c2c(O)cccc21 [JUGLONE] | Active |
| CCC(=O)Oc1cccc2c1C(=O)C=CC2=O | Active |
| CCCCC/C=C\C/C=C\CCCCCCCC(=O)Oc1cccc2c1C(=O)C=CC2=O | Active |
| CC/C=C\C/C=C\C/C=C\C/C=C\C/C=C\C/C=C\CCC(=O)Oc1cccc2c1C(=O)C=CC2=O | Active |

System: HCT-116
Assay: Cytotoxicity against human HCT116 cells at 100 uM by WST-1 assay
Format: functional, cell-based
Settings: not given
Procedure, shortened: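 HCT116 colon carcinoma cells (ATCC) grown in McCoy's 5A with 10% FBS, penicillin and streptomycin, 37 °C, 5% CO2. Plated at 1 × 10⁴ cells/well together with compound, which was diluted from a 10 mM DMSO stock into medium (final 0.5% DMSO). Incubated 24 h. Viability read by WST-1, expressed relative to untreated cells.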

| SMILES | Activity |
| --- | --- |
| O=C1C=CC(=O)c2c(O)cccc21 [JUGLONE] | Active |

System: RAW264.7
Assay: Antiinflammatory activity in mouse RAW264.7 cells assessed as inhibition of LPS-induced TNFalpha secretion at 5 uM treated 30 mins before LPS challenge measured after 24 hrs by ELISA
Format: functional, cell-based
Settings: not given
Procedure, shortened: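 RAW264.7 cells in MEM with 4.5 g/L glucose, 10% FCS, 5 mM L-glutamine, at 37 °C in 5% CO2. Seeded at 5 × 10⁴ cells/well and grown 24 h. Compound (final 1 and 5 µM) given 30 min before 100 ng/mL LPS. After 24 h, TNF-α in the medium measured by ELISA, relative to the no-compound value (100%). Mean ± SE, n = 4.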

| SMILES | Activity |
| --- | --- |
| O=C1C=CC(=O)c2c(O)cccc21 [JUGLONE] | Active |

Biological target: T2, DNA polymerase lambda (Homo sapiens)
Assay: Inhibition of recombinant His-tagged human DNA polymerase lambda using poly(dA)/oligo(dT)18 (A/T = 2/1) and dTTP as the DNA template-primer and nucleotide substrate at 10 uM after 60 mins
Settings: not given
Procedure, shortened: as §1

| SMILES | inhibition |
| --- | --- |
| O=C1C=CC(=O)c2c(O)cccc21 [JUGLONE] | Active |
| CCC(=O)Oc1cccc2c1C(=O)C=CC2=O | Active |
| CCCCC/C=C\C/C=C\CCCCCCCC(=O)Oc1cccc2c1C(=O)C=CC2=O | Active |
| CC/C=C\C/C=C\C/C=C\C/C=C\C/C=C\C/C=C\CCC(=O)Oc1cccc2c1C(=O)C=CC2=O | Active |

Species: Homo sapiens
Assay: Inhibition of histidine-tagged human DNA polymerase gamma using poly(dA)/oligo(dT)18 (A/T = 2/1) and dTTP as the DNA template-primer and nucleotide substrate at 10 uM after 60 mins
Settings: not given
Procedure, shortened: as §1

| SMILES | inhibition |
| --- | --- |
| O=C1C=CC(=O)c2c(O)cccc21 [JUGLONE] | Active |
| CCC(=O)Oc1cccc2c1C(=O)C=CC2=O | Active |
| CCCCC/C=C\C/C=C\CCCCCCCC(=O)Oc1cccc2c1C(=O)C=CC2=O | Active |
| CC/C=C\C/C=C\C/C=C\C/C=C\C/C=C\C/C=C\CCC(=O)Oc1cccc2c1C(=O)C=CC2=O | Active |

Species: Homo sapiens
Assay: Inhibition of histidine-tagged human DNA polymerase gamma using bovine deoxyribonuclease 1-treated DNA and dNTP as the DNA template-primer and nucleotide substrate at 10 uM after 60 mins
Settings: not given

| SMILES | inhibition |
| --- | --- |
| O=C1C=CC(=O)c2c(O)cccc21 [JUGLONE] | Active |
| CCC(=O)Oc1cccc2c1C(=O)C=CC2=O | Active |
| CCCCC/C=C\C/C=C\CCCCCCCC(=O)Oc1cccc2c1C(=O)C=CC2=O | Active |
| CC/C=C\C/C=C\C/C=C\C/C=C\C/C=C\C/C=C\CCC(=O)Oc1cccc2c1C(=O)C=CC2=O | Active |

System: Nucleic Acid
Assay: Binding affinity to DNA assessed as thermal transition of DNA relative to control
Format: nucleic-acid assay
Settings: not given

| SMILES | Activity |
| --- | --- |
| CCC(=O)Oc1cccc2c1C(=O)C=CC2=O | inactive |
| CCCCC/C=C\C/C=C\CCCCCCCC(=O)Oc1cccc2c1C(=O)C=CC2=O | inactive |
| CC/C=C\C/C=C\C/C=C\C/C=C\C/C=C\C/C=C\CCC(=O)Oc1cccc2c1C(=O)C=CC2=O | inactive |

Reference: ChEMBL document CHEMBL1914406, “Inhibitory effect of novel 5-O-acyl juglones on mammalian DNA polymerase activity, cancer cell growth and inflammatory response” (Bioorg Med Chem, 2011)
